Experimental data from PubChem BioAssay.
Active and inactive are the calls of the source.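 How the source made its calls, unless noted: active means viability at or under a set limit in both replicates, limit being median viability minus 3 SD (cut at about 48% in these data, passing the limit was not always enough); inconclusive means at or under the limit in just one replicate; inactive means at or above the limit in both replicates.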

Columns and labels:
[1] = reducers of endogenous Her2 protein level, primary screen, SKBR3 breast tumor cells, AlphaScreen, ATP viability (AID 461;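 active means Her2 level under about 52% in both replicate screens, with viability over 70% of control, limit read from the data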;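 on Her2 level: lower value means less Her2 protein in the cells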;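 on viability: percent of carrier control wells set as 100% viability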); settings: 18-24 h, measured here: SKBR3 viability, ATP luminescence, at 10 µM
[2] = molecular target: Receptor tyrosine-protein kinase erbB-2 (Homo sapiens) (UniProt P04626); assay: as above; settings: 18-24 h, at 10 µM, stronger effect = lower value
[3] = SK-BR-3 cell growth inhibitors, pilot screen, 24 h, human (AID 572;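 active means viability at or below 10% of carrier control in both of two separate runs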;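 further: compound exposure lasted between 18 and 24 h rather than exactly 24 h; 100% = carrier-treated control wells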); settings: SK-BR-3 viability, CellTiter-Glo luminescence, at 10 µM, stronger effect = lower value
[4] = HUVEC growth inhibition – cell-based, human, primary screen (AID 575;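 active means viability at or below 30% in both replicate assays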;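 further: 100% = median of untreated cell wells with 0.1% DMSO on each plate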); settings: HUVEC proliferation, CellTiter-Glo luminescence, 72 h; at 10 µM; stronger effect = lower value
In short: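 System: primary human umbilical vein endothelial cells; Quantity: 1250 endothelial cells in each well; Buffer or medium: supplemented EBM, 2% fetal bovine serum; Doses: one dose, 10 µM final, 0.1% DMSO; Incubation: 72 h compound incubation; Technique: ATP-based CellTiter-Glo luminescent read; Evaluation: percent of median DMSO-control luminescence; Controls: vehicle and MePR control wells.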

[5] = growth inhibitors of H69AR lung tumor, primary screen, human, duplicate replicates (AID 580); settings: H69AR lung tumor cells viability, ATP luminescence, 72 h; at 10 µM; stronger effect = lower value;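 further: 100% = mean luminescence of untreated wells and 0% = no signal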
[6] = reversal of MRP1-mediated doxorubicin resistance, pilot screen, H69AR cells, doxorubicin co-treatment (AID 601;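 active means viability loss from added drug above about 55%, and viability with drug at most 40%, in both replicates, limit read from the data, passing the limit was not always enough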); settings: CellTiter-Glo, 72 h, at 10 µM; for differential viability (reversal): stronger effect = higher value
[7] = 384-well plate pilot, post-Golgi transport modulator project, inhibition of yeast transport mutant growth (AID 636; in the data active means inhibition above about 31%); settings: absorbance 615 nm, about 18 h, stronger effect = higher value
[8] = growth suppression of yeast trafficking mutant, preliminary HTS, modulators of trafficking downstream of Golgi apparatus project, 1536-format plate, OD 615 nm (AID 637; in the data active means inhibition above about 30%); settings: yeast transport mutant growth, absorbance 615 nm, 18 h; stronger effect = higher value
[9] = H69AR cells + 2 uM doxorubicin, measured here: viability with 2 uM doxorubicin, stronger effect = lower value
[10] = H69AR cells, compound alone cytotoxicity

Receptor tyrosine-protein kinase erbB-2 (Homo sapiens), sequence (P04626 whole entry, looked up): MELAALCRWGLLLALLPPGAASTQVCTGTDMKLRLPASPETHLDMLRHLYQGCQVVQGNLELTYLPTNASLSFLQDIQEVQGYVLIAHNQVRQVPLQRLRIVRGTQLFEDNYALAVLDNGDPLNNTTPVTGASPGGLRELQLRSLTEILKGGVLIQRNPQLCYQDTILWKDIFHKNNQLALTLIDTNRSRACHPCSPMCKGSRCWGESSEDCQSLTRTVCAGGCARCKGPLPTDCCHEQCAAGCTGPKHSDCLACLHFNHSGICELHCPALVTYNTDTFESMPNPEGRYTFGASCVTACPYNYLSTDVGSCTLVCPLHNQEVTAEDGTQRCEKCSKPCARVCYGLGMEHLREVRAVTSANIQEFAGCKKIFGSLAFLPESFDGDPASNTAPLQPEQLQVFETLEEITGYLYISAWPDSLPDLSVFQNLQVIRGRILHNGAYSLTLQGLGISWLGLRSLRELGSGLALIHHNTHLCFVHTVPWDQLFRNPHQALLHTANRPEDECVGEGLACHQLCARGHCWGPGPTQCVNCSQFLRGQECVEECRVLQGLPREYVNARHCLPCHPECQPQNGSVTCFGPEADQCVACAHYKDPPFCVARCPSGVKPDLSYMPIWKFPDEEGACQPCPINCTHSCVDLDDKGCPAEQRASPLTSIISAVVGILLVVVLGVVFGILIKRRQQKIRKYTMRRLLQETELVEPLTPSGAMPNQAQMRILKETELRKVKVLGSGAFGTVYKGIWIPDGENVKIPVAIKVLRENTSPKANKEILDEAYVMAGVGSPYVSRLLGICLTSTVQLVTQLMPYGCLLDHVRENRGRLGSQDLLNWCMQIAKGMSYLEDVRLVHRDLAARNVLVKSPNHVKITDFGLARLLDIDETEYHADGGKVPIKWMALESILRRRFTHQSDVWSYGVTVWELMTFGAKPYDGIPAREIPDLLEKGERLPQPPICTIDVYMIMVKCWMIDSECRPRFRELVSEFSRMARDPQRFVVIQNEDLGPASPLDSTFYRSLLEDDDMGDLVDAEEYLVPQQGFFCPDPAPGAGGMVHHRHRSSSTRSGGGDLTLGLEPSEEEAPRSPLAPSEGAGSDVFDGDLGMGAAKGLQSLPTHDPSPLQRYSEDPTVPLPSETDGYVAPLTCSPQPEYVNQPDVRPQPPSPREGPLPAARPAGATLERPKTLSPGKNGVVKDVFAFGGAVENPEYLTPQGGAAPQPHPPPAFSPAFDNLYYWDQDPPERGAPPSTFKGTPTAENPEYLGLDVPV

Row | SMILES | viability [1] [%] | Her2 level [2] | viability [3] | viability [4] | viability [5] | differential viability (reversal) ([6]; H69AR cells + 2 uM doxorubicin) | viability [6, 9] [%] | viability [6, 10] [%] | inhibition [7] | inhibition [8]
1 | CCSc1nc2ccccc2n1CC(N)=O | 102 | 81% (inactive) | 102% (inactive) | 96.5% (inactive) | 88.8% (inactive) | 6.57% (inactive) | 82.2 | 88.8 | -9.04% (inactive) | 1.9% (inactive)
2 | Cn1c(=O)[nH]c2cc3ccccc3cc21 | 118 | 94% (inactive) | 118% (inactive) | 26.6% (active) | 95.6% (inactive) | 16.5% (inactive) | 79.1 | 95.6 | -6.05% (inactive) | -0.73% (inactive)
3 | COc1ccc(-n2c(Cc3cccn3C)nnc2SCC(=O)NCC2CCCO2)cc1 (stereo not given) | 100 | 107% (inactive) | 100% (inactive) | 93.9% (inactive) | 100% (inactive) | 7.7% (inactive) | 92.3 | 100 | -0.9% (inactive) | 3% (inactive)
4 | Cc1nc2ccccn2c1C(=O)NCCCN1CCOCC1 | 91.5 | 94.5% (inactive) | 91.5% (inactive) | 109% (inactive) | 102% (inactive) | 5.8% (inactive) | 96.4 | 102 | -0.27% (inactive) | 4.59% (inactive)
5 | CCOC(=O)Nc1c(C(=O)OC)[nH]c2cccc(OC)c12 | 76 | 112% (inactive) | 76% (inactive) | 106% (inactive) | 104% (inactive) | 13% (inactive) | 91 | 104 | 3.03% (inactive) | 9.52% (inactive)
6 | C=C(C)Cn1c(SCC)nc2ccccc2c1=O | 93 | 97.5% (inactive) | 93% (inactive) | 104% (inactive) | 85.6% (inactive) | -3% (inactive) | 88.6 | 85.6 | -5.39% (inactive) | -3.27% (inactive)
7 | N#CCCCCn1c(-c2cncs2)nc2ccccc21 | 93.5 | 126% (inactive) | 93.5% (inactive) | 84.2% (inactive) | 93.8% (inactive) | 13.5% (inactive) | 80.3 | 93.8 | -5% (inactive) | -5.33% (inactive)
8 | COc1cccc(-c2csc3nnc(SCC(=O)c4ccc(NC(C)=O)cc4)n23)c1 | 108 | 106% (inactive) | 108% (inactive) | 92% (inactive) | 90% (inactive) | -9.79% (inactive) | 99.8 | 90 | -4.42% (inactive) | -0.66% (inactive)
9 | CC(C)OC(=O)CSc1nnc(-c2ccc(C(C)(C)C)cc2)n1N | 93 | 108% (inactive) | 93% (inactive) | 86.7% (inactive) | 88.4% (inactive) | 5.61% (inactive) | 82.8 | 88.4 | -2.6% (inactive) | -12.7% (inactive)
10 | O=C(CSc1nnc(-c2ccccc2F)o1)OCc1ccccc1 | 83.5 | 88.5% (inactive) | 83.5% (inactive) | 102% (inactive) | 102% (inactive) | 17.8% (inactive) | 84.3 | 102 | -5.68% (inactive) | 2.95% (inactive)
11 | O=C(C1CCCCC1)N1CCC(c2nc3c(nnn3Cc3c(F)cccc3Cl)c(=O)[nH]2)CC1 | 87.5 | 96.5% (inactive) | 87.5% (inactive) | 85.2% (inactive) | 71.3% (inactive) | 48.4% (inactive) | 22.9 | 71.3 | -3.77% (inactive) | -6.39% (inactive)
12 | COc1ccccc1-c1nnc(SCc2ccccn2)n1C | 94 | 107% (inactive) | 94% (inactive) | 113% (inactive) | 80.6% (inactive) | -10.8% (inactive) | 91.4 | 80.6 | 7.53% (inactive) | 9.37% (inactive)
13 | CCOC(=O)c1c(C)[nH]c(C)c1C(=O)COc1ccc(NC(=O)c2ccco2)cc1 | 88.5 | 102% (inactive) | 88.5% (inactive) | 91.8% (inactive) | 86.9% (inactive) | -6.89% (inactive) | 93.8 | 86.9 | -1.43% (inactive) | 3.65% (inactive)
14 | CCOc1ccc(OCc2cccc(C(=O)O)c2)cc1 | 108 | 106% (inactive) | 108% (inactive) | 77.6% (inactive) | 89.6% (inactive) | 10.5% (inactive) | 79.1 | 89.6 | -1.6% (inactive) | -3.87% (inactive)
15 | CC1CCN(S(=O)(=O)c2ccc(S(=O)(=O)NCC(=O)C(C)(C)C)cc2)CC1 | 108 | 97% (inactive) | 108% (inactive) | 92.7% (inactive) | 91.8% (inactive) | 6.57% (inactive) | 85.3 | 91.8 | -6.97% (inactive) | -8.23% (inactive)
16 | COc1ccc(Cc2noc(-c3ccc(C)cc3)n2)cc1 | 91 | 131% (inactive) | 91% (inactive) | 90.1% (inactive) | 91.2% (inactive) | 14.9% (inactive) | 76.3 | 91.2 | 4.87% (inactive) | 45.8% (active)
17 | O=C(O)CC1=C(O)C(=O)N(c2ccccc2)C1c1ccccc1 (stereo not given) | 102 | 107% (inactive) | 102% (inactive) | 96.9% (inactive) | 102% (inactive) | 7.7% (inactive) | 94.1 | 102 | -1.49% (inactive) | -0.49% (inactive)
18 | NC(=O)C1(N2CCCCC2)CCN(Cc2ccccc2Cl)CC1 | 102 | 77% (inactive) | 102% (inactive) | 87.8% (inactive) | 83.8% (inactive) | 3.07% (inactive) | 80.8 | 83.8 | -6.62% (inactive) | -1.17% (inactive)
19 | Cc1nc(CNS(=O)(=O)c2cc(C)c(C)cc2C)cs1 | 99 | 89% (inactive) | 99% (inactive) | 121% (inactive) | 94.3% (inactive) | 4.38% (inactive) | 89.9 | 94.3 | -7.57% (inactive) | 1.67% (inactive)
20 | Cc1csc(SCc2nc3sc4c(c3c(=O)[nH]2)CCC4)n1 | 116 | 122% (inactive) | 116% (inactive) | 103% (inactive) | 87.8% (inactive) | 1.88% (inactive) | 86 | 87.8 | -6.16% (inactive) | 0% (inactive)
21 | O=C(Nc1ccc2c(c1)OCCO2)C1CCCN1S(=O)(=O)c1cccc2cccnc12 (stereo not given) | 92 | 100% (inactive) | 92% (inactive) | 100% (inactive) | 96.8% (inactive) | 14.4% (inactive) | 82.3 | 96.8 | -1.33% (inactive) | -0.98% (inactive)
22 | CCOC(=O)Nc1cc(OCC)c(NC(=O)C2CC2)cc1OCC | 97 | 112% (inactive) | 97% (inactive) | 111% (inactive) | 100% (inactive) | 12.8% (inactive) | 87.3 | 100 | -6.13% (inactive) | -4.26% (inactive)
23 | CCCOc1ccccc1NC(=O)c1c(-c2ccccc2)noc1C | 84.5 | 92% (inactive) | 84.5% (inactive) | 79.7% (inactive) | 89% (inactive) | 7.04% (inactive) | 82 | 89 | 1.67% (inactive) | 5% (inactive)
24 | COc1cccc(OC)c1OCCN1CCN(C(=O)c2ccco2)CC1 | 86.5 | 88.5% (inactive) | 86.5% (inactive) | 107% (inactive) | 95.8% (inactive) | 10.7% (inactive) | 85 | 95.8 | -6.85% (inactive) | -4.92% (inactive)
25 | c1ccc(N2CCN(Cc3ccnc4ccccc34)CC2)cc1 | 98 | 81.5% (inactive) | 98% (inactive) | 71.2% (inactive) | 72.4% (inactive) | -21.1% (inactive) | 93.5 | 72.4 | -6.22% (inactive) | -0.82% (inactive)
26 | N#Cc1c(/N=C/c2cccs2)sc2c1CCCCC2 | 98.5 | 88.5% (inactive) | 98.5% (inactive) | 66.5% (inactive) | 90.3% (inactive) | 16.3% (inactive) | 73.9 | 90.3 | -5.33% (inactive) | 5.74% (inactive)
27 | OCCNc1nc2ccc(Cl)cc2[nH]1 | 84 | 100% (inactive) | 84% (inactive) | 108% (inactive) | 107% (inactive) | 9.03% (inactive) | 97.9 | 107 | -6.89% (inactive) | 5.08% (inactive)
28 | CCc1cc2c(=O)n(C(C)C(=O)OC3CCCCC3)cnc2s1 (stereo not given) | 102 | 117% (inactive) | 102% (inactive) | 90.1% (inactive) | 81.6% (inactive) | -4.32% (inactive) | 85.9 | 81.6 | -6.62% (inactive) | -5.83% (inactive)
